# Rpn11 inh = inhibitors of human proteasome Rpn11; O00487; human 26S proteasome, Ub4-pepOG fluorescence polarization; 20S core pre-blocked with epoxomicin; inhibition, % at 20 µM; 360,000 compounds, 0.59% hits;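 active = inhibition at 20 µM, scaled to each plate's controls, above about 33%, limit read from the data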
# Target sequence (O00487 whole entry, looked up): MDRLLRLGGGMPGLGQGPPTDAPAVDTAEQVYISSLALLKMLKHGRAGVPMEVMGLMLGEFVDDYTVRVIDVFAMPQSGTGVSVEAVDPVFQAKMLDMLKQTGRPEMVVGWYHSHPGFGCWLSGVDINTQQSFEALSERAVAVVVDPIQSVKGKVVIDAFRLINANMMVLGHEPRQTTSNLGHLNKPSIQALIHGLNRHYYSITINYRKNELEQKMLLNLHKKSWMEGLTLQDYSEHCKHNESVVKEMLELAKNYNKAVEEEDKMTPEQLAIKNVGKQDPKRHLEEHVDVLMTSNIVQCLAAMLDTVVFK
# CSN deneddyl inh = CSN deneddylation inhibition. 360,000 compounds, 0.38% hits. AID 651999. inhibition, % at 12.5 µM. Purified CSN, SCF-Nedd8-OG deneddylation, fluorescence polarization;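 active = pattern-corrected inhibition above about 35%, with an unprinted fluorescence ratio check between 0.5 and 1.5, limit read from the data, passing the limit was not always enough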;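 also: 0% = enzyme with substrate and 100% = substrate without enzyme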
# Target sequence (Q92905 whole entry, looked up, one chain of several): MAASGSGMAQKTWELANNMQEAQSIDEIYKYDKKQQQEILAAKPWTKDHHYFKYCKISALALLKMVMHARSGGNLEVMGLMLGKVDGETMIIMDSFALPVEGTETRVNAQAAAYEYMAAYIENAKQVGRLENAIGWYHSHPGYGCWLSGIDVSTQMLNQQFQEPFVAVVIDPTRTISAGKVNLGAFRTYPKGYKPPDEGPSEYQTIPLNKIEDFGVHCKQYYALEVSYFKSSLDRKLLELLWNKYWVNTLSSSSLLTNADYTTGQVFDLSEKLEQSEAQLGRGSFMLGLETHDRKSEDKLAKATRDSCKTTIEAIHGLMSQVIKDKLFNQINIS
#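 Material: purified human Csn5 enzyme expressed in HEK293T cells / Medium: Tris buffer pH 7.5, NaCl, DTT, Tween-20, trehalose, ovalbumin / Compound dosing: 12.5 µM single point / Schedule: 90 min incubation of compound, enzyme and substrate at room temperature / Signal: fluorescence polarization of the substrate / Control set: no-enzyme wells high, enzyme-with-substrate wells low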
# HNF4A DNA FP = change in binding of human HNF4 alpha to DNA; P41235; HNF4a-FITC DNA binding, fluorescence polarization, 1 h; activity change, % at 10 µM; 360,000 compounds, 0.3% hits; AID 1224865; in the data active = activity change above about 30%, passing the limit was not always enough
# Myeloid diff MLP = myeloid differentiation induction. ER-HoxA9 myeloid progenitors, lysozyme-GFP differentiation, flow cytometry. calls only at 10 µM. 360,000 compounds, 1% hits. AID 624256;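 active = normalized GFP-positive differentiation at or above the plate's own cutoff, the solvent-only control mean plus 3 SD; inconclusive = no clear call, values can overlap the other calls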;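 also: cells exposed to compound for four days before flow analysis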
# TPT1 inh = blocks Candida albicans tRNA 2'-phosphotransferase | recombinant caTPT1, FP RNA substrate dephosphorylation | inhibition, % at 5 µM | 300,000 compounds, 0.81% hits | AID 1962;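 active = inhibition above the mean of all tested compounds plus 3 SD, set per screening campaign, cut at about 24% in these data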;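 also: plate controls were DMSO alone for no effect and ferristatin control at 100 nM for full effect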
# Rpn11 confirm = Rpn11 inhibition confirmation, single concentration. shares compounds with Rpn11 inh. purified human 26S proteasome, Ub4-pepOG fluorescence polarization; proteasome pretreated with epoxomicin. inhibition, % at 20 µM. 1,900 compounds, 29% hits. AID 602318
# MMP-2 counter-1 = counter-screen for RPN11 inhibitors: inhibition of human MMP-2; shares compounds with Rpn11 inh; recombinant MMP-2, FRET peptide cleavage fluorescence; inhibition, % at 20 µM; 1,900 compounds, 4% hits; AID 602330;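 also: human MMP-2 activated beforehand with APMA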
# Thrombin inh = counter-screen for RPN11 inhibitors: inhibition of bovine thrombin | shares compounds with Rpn11 inh | bovine thrombin cleavage of Ub4-pepOG, fluorescence polarization | inhibition, % at 20 µM | 1,900 compounds, 13% hits | AID 602333;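 active = mean inhibition at least 40% at 20 µM, or signal 3 deviations below plate average, so some actives read negative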;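 also: plate controls were thrombin with DMSO for no effect and buffer wells lacking thrombin for full effect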
# Myeloid diff = promotes myeloid progenitor differentiation; AID 651706; shares compounds with Myeloid diff MLP; ER-HoxA9 myeloid progenitors, GFP/Mac1 double-positive flow; calls only; 2,300 compounds, 2% hits;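 active = share of green or green-and-red cells above 9 and 9% in run 1 or 4 and 3% in run 2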
# GFP autofluor = flagged as fluorescent in myeloid differentiation counter-screen; 2,300 compounds, 7.4% hits; shares compounds with Myeloid diff MLP; fluorescence response, % (no concentration beside the values); ER-HoxA9 myeloid progenitors, no estrogen, GFP autofluorescence flow cytometry; vehicle wells 0%, positive control 100%; AID 651707;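 active = over 5% cells positive for green fluorescent reporter, or over 2% positive for both it and APC stain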;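 also: range taken on the double positive population between DMSO and positive control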
# CSN5 deneddyl = Csn5 (human) deneddylation inhibition, single-concentration validation | shares compounds with CSN deneddyl inh | Csn5 deneddylation of SCF-Nedd8OG, fluorescence polarization, 90 min | inhibition, % at 16.6 µM | 540 compounds, 62% hits | AID 720654; in the data active = inhibition above about 50%;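 also: 0% = DMSO with enzyme and 100% = no enzyme wells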
# MMP-2 counter-2 = counter-screen for CSN deneddylation inhibitors: human MMP-2 inhibition. shares compounds with CSN deneddyl inh. recombinant MMP-2, FRET substrate fluorescence, 60 min. inhibition, % at 16.6 µM. 540 compounds, 33% hits. AID 720655;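 active = corrected plate-normalized z-score of 5 or more, or -5 or less, or inhibition of 15% or more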;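 also: plate controls were DMSO wells with enzyme for no effect and buffer wells lacking MMP-2 for full effect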
# Thrombin cntr = blocks bovine thrombin in a CSN deneddylation counter-screen; inhibition, % at 16.6 µM; shares compounds with CSN deneddyl inh; bovine thrombin cleavage of Ub4-pepOG, fluorescence polarization; 540 compounds, 49% hits;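 active = inhibition at or above a set limit, with a fluorescence interference ratio between 0.5 and a set maximum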
# * hit, by the source's call; i = inactive; ? = inconclusive; · = no result given; + = active, no number. A selection: hits, their analogues and other compounds. The true share with any hit is near 2.3%. Rule as the data show it, unless noted: active = inhibition above about 40%; inactive = the rest.
SMILES,Rpn11 inh,CSN deneddyl inh,HNF4A DNA FP,Myeloid diff MLP,TPT1 inh,Myeloid diff,GFP autofluor,others
COCCOC(=O)c1c(N)n(Cc2ccco2)c2nc3ccccc3nc12,-14,-3,-4,i,-4,i,2,
COc1cccc(C(c2nnnn2C2CCCCC2)N2CCC3(CC2)C(=O)NCN3c2ccccc2)c1OC (configuration not stated),9,6,-3,i,·,·,·,
O=C1NCN(c2ccccc2)C12CCN(C(c1cccc3ccccc13)c1nnnn1C1CCCCC1)CC2 (configuration not stated),2,-2,-1,i,·,·,·,
COC(=O)C1=C(c2cccc(C#N)c2)C[C@@H]2CC[C@H]1N2C(=O)NC1CCCCC1,8,2,1,+,·,i,0,
CC1(C)C(c2ccccc2)=NC(c2cccnc2)N1O (configuration not stated),-9,0,0,+,-1,i,0,
CC1(C)C(C(=O)N2CCN(c3ccc(Cl)cc3)CC2)C1(C)C,49*,2,1,i,-1,·,·,Rpn11 confirm=5;MMP-2 counter-1=-16;Thrombin inh=-6
C=CCN1C(=O)C2(C(C(=O)OCC)=C(N)Oc3ccccc32)c2c1c1ccccc1oc2=O (configuration not stated),-5,-2,-4,i,0,i,0,
O=S(=O)(c1cc(Cl)cc(Cl)c1)N1Cc2cc(-c3cccc(F)c3)ccc2-n2nncc2C1,7,-3,0,i,·,·,·,
COC(=O)C1=C(c2cc3ccccc3s2)C[C@@H]2CC[C@H]1N2C(=O)NC1CCCCC1,7,5,-1,i,-1,+,0,
CN(C)c1ccc(/C=C/C=C2/C(=O)NC(=O)N(c3ccccc3)C2=O)cc1,95*,38*,11,?,·,·,·,Rpn11 confirm=65*;MMP-2 counter-1=-22;Thrombin inh=34;CSN5 deneddyl=72*;MMP-2 counter-2=-13;Thrombin cntr=12
O=C1CCC2(O)C3Cc4ccc(O)c5c4C2(CCN3Cc2ccoc2)C1O5 (configuration not stated),-14,2,0,i,·,·,·,
COC(=O)C1=C(c2cccc(OCc3ccccc3)c2)C[C@@H]2CC[C@H]1N2C(=O)NCc1ccccc1,9,-1,4,i,·,·,·,
CCCCC(=O)N/N=C/c1c(O)n(Cc2ccc(F)cc2)c(=O)[nH]c1=O,50*,17,26,i,22,·,·,Rpn11 confirm=32;MMP-2 counter-1=-37;Thrombin inh=-1
C=CCN1C(=O)NC(=O)/C(=C/C=C/c2ccccc2)C1=O,30,3,20,i,·,·,·,
CC(=O)OC1CC2OC3C=C(C)CCC3(C)C1(C)C21CO1 (configuration not stated),5,-2,1,i,·,·,·,
Cc1cccc(C(=O)NC(Oc2ccccc2)C(Cl)(Cl)Cl)c1 (configuration not stated),0,-3,-1,i,2,i,2,
CCOC(=O)[C@]12Cc3cc(C)ccc3[C@H]1N(C1CCCCC1)C(=O)c1ccccc12,·,3,3,?,·,·,·,
COC(=O)C1=C(c2cccc(C#N)c2)C[C@@H]2CC[C@H]1N2C(=O)NC(C)C,-6,0,-1,i,·,·,·,
NC(=O)c1ccc(N=Cc2c(O)n(Cc3ccco3)c(=O)[nH]c2=O)cc1,20,45*,-26,i,16,·,·,CSN5 deneddyl=39;MMP-2 counter-2=55*;Thrombin cntr=1
O=C(N/N=C/c1c(O)n(CCC2=CCCCC2)c(=S)[nH]c1=O)c1ccccc1,48*,7,9,i,18,·,·,Rpn11 confirm=76*;MMP-2 counter-1=-2;Thrombin inh=13
Cc1cc(N2CCCC2)ccc1C=C(C#N)C#N,-2,50,-20,+,9,i,4,
CN1C(=O)C(=Cc2ccc(Sc3ccccc3)o2)C(=O)N(C)C1=O,63*,0,-5,i,6,·,·,Rpn11 confirm=-31;MMP-2 counter-1=-42;Thrombin inh=-33
C[C@@H]1CN([C@H](C)CO)C(=O)c2c(c3ccccc3n2C)-c2ccccc2CO[C@H]1CN(C)Cc1ccc2c(c1)OCCN2C,-7,7,2,i,·,·,·,
CCOC(=O)c1cnc(SCc2ccc(Cl)c(Cl)c2)nc1N1CC1,4,3,1,·,·,·,·,
Cn1c(=O)c2c(nc(N/N=C/c3c(O)n(C4CCCCC4)c(=S)[nH]c3=O)n2C)n(C)c1=O,42*,4,6,i,14,·,·,Rpn11 confirm=19;MMP-2 counter-1=20;Thrombin inh=-1
SMILES,Rpn11 inh,CSN deneddyl inh,HNF4A DNA FP,Myeloid diff MLP,TPT1 inh,Myeloid diff,GFP autofluor,others
O=C1NC(=O)C(=Cc2ccc(Sc3ccccc3)o2)C(=O)N1,4,1,-8,i,4,·,·,
Cc1nc2c(=O)n(C)c(=O)nc-2n(C)n1,3,63*,78*,?,-1,·,·,CSN5 deneddyl=12;MMP-2 counter-2=10;Thrombin cntr=-41
COc1ccc2c(c1OC)CN1CCc3cc4c(cc3C1C2)OCO4 (configuration not stated),-8,-1,-4,i,0,i,0,
CCOC(=O)[C@]12Cc3cc(C)ccc3[C@H]1N(Cc1ccccc1)C(=O)c1cc(OC)ccc12,·,-1,-2,i,·,·,·,
Cc1ncoc1C(=O)NCC1=C(c2ccc3ccccc3c2)C[C@@H]2CC[C@H]1N2Cc1ccco1,-3,-1,5,i,·,·,·,
O=C1NC(=O)N(c2ccccc2)C(=O)/C1=C/C=C/c1ccco1,52*,42*,-1,i,19,·,·,Rpn11 confirm=13;MMP-2 counter-1=21;Thrombin inh=5;CSN5 deneddyl=58*;MMP-2 counter-2=16*;Thrombin cntr=14
O=C(NCCN1CCC2(CC1)C(=O)NCN2c1cccc(F)c1)c1ccc2ccccc2c1,·,-3,-6,i,·,·,·,

# Bioassay records from PubChem.
